Assay outcomes: PubChem BioAssay, Broad Institute
T cruzi repl – T. cruzi replication inhibition; T. cruzi beta-gal in NIH3T3, luminescence, 90 h; inhibition, % (concentration not given with the values); actives 1.4% (n = 300,000);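 active = mean inhibition across valid replicates above about 55%, limit read from the data; inconclusive = mean below that limit but half or more replicates reach it; inactive = mean below it, under half of replicates reach it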;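 also: signal also drops with host cell toxicity which is not excluded here; 0% = plate median of DMSO wells and 100% = zero luminescence signal; higher percent means less beta-gal luminescence so fewer parasites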
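Assay system: NIH/3T3 fibroblasts plus reporter T. cruzi. Amount: NIH/3T3 cells, 5,000 per well. Buffer or medium: DMEM, 2% fetal bovine serum. Doses: compound pinned at 50 nL/well, DMSO. Schedule: ≥90 h infection period, 3 h prior cell attachment. Signal: luminescent β-galactosidase signal after 60 min lysis. Read-out: parasite load inhibition, %.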
HSF1 inhib – HSF1 inhibition. actives 0.77% (n = 300,000). NIH3T3-HGL HSE-luciferase, MG132-induced, luminescence 8 h; hits give low values. activity change, negative = inhibition, % at 7.5 µM (by protocol);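 active = more than half of replicate wells show activity change below -50%, luminescence cut by over half; inconclusive = some wells, but at most half, below -50%; inactive = no replicate well below -50%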;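 also: luciferase reports HSF-1 transcriptional activity via heat shock element; 0% = median of DMSO wells and -100% = zero luminescence signal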
Calb FLC – C. albicans growth modulation with fluconazole. AID 1979. growth inhibition, % (no concentration beside the values). C. albicans CaCi-2 + fluconazole, Alamar Blue growth, 48 h. actives 0.57% (n = 300,000);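 active = growth inhibition above about 58% in most replicates, limit read from the data, passing the limit was not always enough; inconclusive = exactly half the replicates above a set limit; inactive = most replicates below a set limit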;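 also: all wells also contain fluconazole at 8 µg/ml as a sub-toxic cotreatment; 0% = median of DMSO wells and 100% = median of geldanamycin control wells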
HSF1 activator – increases HSF-1 driven luciferase reporter signal. NIH3T3-HGL HSF-1 luciferase reporter, MG132, 8 h; 100% = twice DMSO control signal. activation, % at 9 µM. actives 1.7% (n = 300,000);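 active = mean replicate activation of at least 50% with a set share of replicates each reaching 50%; inconclusive = only one of those two conditions met; inactive = mean below 50% and too few replicates reaching it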;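 also: 0% = median of the neutral control wells and 100% = twice that signal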
HIF act – HIF pathway transcriptional activation. U2OS HRE-luciferase reporter, luminescence; normalized: DMSO 0%, desferrioxamine 100%. activation, % at 7.5 µM (by protocol). actives 0.32% (n = 300,000). AID 1910;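 active = mean activation of at least 10% of the iron chelator positive control signal, with at least half of replicates also reaching 10%; inconclusive = mean and replicate majority disagree about reaching 10%; inactive = mean and most replicates under 10%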
The depositor's hits bear a star; ? = inconclusive; . = no result shown. Sampled rows, rich in hits. Any-hit rate of the full collection: about 4.4%.

SMILES	T cruzi repl	HSF1 inhib	Calb FLC	HSF1 activator	HIF act
C/C(=N\NC(N)=S)C1=CCC2C3CC[C@H]4CC(O)CC[C@]4(C)C3CC[C@]12C (stereo partly drawn)	60*	25	-7	51*	0
CCN(CC1CCCN(CCc2cccc(OC)c2)C1)C(=O)c1ccc(COC)o1 (stereo not drawn)	77*	-2	-3	13	3
CCOC(=O)c1sc(Nc2ccccc2)nc1C	-12	20	0	35	2
O=C(CN1C(=O)S/C(=C\C=C\c2ccccc2)C1=O)Nc1cccc(O)c1	-19	105	?	154*	2
CCCCc1nnc(NC(=O)C2CCN(c3ncnc4sc(C)c(C)c34)CC2)s1	32	12	2	7	0
O=C(NC(Cc1ccccc1)C(=O)NCc1ccccn1)c1ccco1 (stereo not drawn)	-15	-5	103*	-2	0
COc1cccc(C(=O)Nc2ccc3c(C)cc(=O)oc3c2)c1	5	62	-8	108*	1
O=C(COC(=O)Cc1ccccc1F)Nc1ccc(SC(F)F)cc1	-31	-3	5	-8	0
CCC(=O)Nc1nc2ccc(NC(C)=O)cc2s1	-7	11	-14	12	2
CCOc1ccc(-c2noc(-c3ccncc3)n2)cc1OCC	10	1	-11	4	0
Cc1ccc(NS(=O)(=O)c2cccc(C(=O)N3CCCCCC3)c2)cc1	8	8	-5	7	0
C/C(Cc1ccccc1)=N\NC(=O)CNC(=O)Cc1ccc(Cl)cc1	-32	-53*	-6	-63	0
COc1ccccc1N1CCN(C(=O)c2cc3c(=O)n4cccc(C)c4nc3s2)CC1	10	-2	2	1	-15
COc1ccc(OC)c(/C=C2\SC(=S)N(NS(=O)(=O)c3ccc(C)cc3)C2=O)c1	2	-5	89*	1	-1
CN(C)CCOC(=O)c1sc2ccccc2c1Cl	4	-5	110*	21	0
COc1ccc(S(=O)(=O)N2CCCCC2)cc1NC(=O)c1ccc([N+](=O)[O-])o1	55*	-1	-11	6	2
O=C(Nc1cccc(S(=O)(=O)N2CCOCC2)c1)c1cn(-c2ccccc2)nc1-c1ccc(F)cc1	57*	1	0	7	0
O=C(OCCN1CCCCC1)c1cccc(Cl)c1	-1	0	24	12	2
O=C(Cn1cnc([N+](=O)[O-])n1)N/N=C/c1cc(Cl)ccc1O	27	-3	21	-5	15*
CCOc1ccccc1C(=O)N1CCN=C1SCc1cccnc1	-15	-4	-3	-10	0
O=C(CSc1ccc(F)cc1)Nc1ccccc1Br	-9	27	-2	35	1
CCN(CC)C(=O)Cn1cc(C(=O)C(=O)N2CCc3ccccc32)c2ccccc21	29	4	-8	6	0
Cn1nc([N+](=O)[O-])nc1Sc1cccc2cccnc12	65*	4	-1	4	1
CCC(C)(C)n1nnnc1C(c1cccc(C#N)c1)N1CCN(c2cc(C)ccc2C)CC1 (stereo not drawn)	61*	3	22	2	-62
Cc1ccc(C2=C(O)c3ccccc3C(=O)C2=O)cc1	-13	7	27	2	0
SMILES	T cruzi repl	HSF1 inhib	Calb FLC	HSF1 activator	HIF act
Cn1nnnc1SC(C(=O)Nc1cccc(C(F)(F)F)c1)c1ccccc1 (stereo not drawn)	-9	2	6	21	-1
CC1(C)C(=O)N(c2ccccc2)C1c1ccccc1O (stereo not drawn)	-3	-2	13	13	0
O=C(c1ccc2c(c1)N(Cc1ccccc1)C(=O)CS2)N1CCOCC1	-5	-1	-6	4	-1
CCOC(=O)c1sc(Nc2nc3c(OC)cccc3s2)nc1C	14	27	78*	26	4
COc1ccc(NC(=O)CN(C)S(=O)(=O)c2ccc(Br)s2)cc1OC	1	26	1	55*	0
Cc1cccc(NC(=S)N2CCC(NC(=O)C3CCCCC3)CC2)c1	-11	-7	-6	-18	-1
CN1CCN(CCOc2ccc(-c3ccccc3)cc2)CC1	43	-3	-36	23	-22
Fc1ccc(/C=N/Nc2nc3ccccc3[nH]2)cc1F	9	64	?	95*	-24
Clc1ccc(-c2nc3ccccn3c2CN2CCCCC2)cc1	32	24	.	52*	0
Cc1ccc(S(=O)(=O)N2CCOC2CNC(=O)C(=O)NCc2cccnc2)cc1 (stereo not drawn)	-22	-4	2	-19	0
Oc1c(CN2CCOCC2)cc(COCc2ccccc2)c2cccnc12	62*	-78*	83*	-82	53*
CCCc1ccc(OCc2ccc(C(=O)NN)o2)c(OC)c1	3	22	-22	37	5
Cc1occc1C(=O)O/N=C(\N)c1ccc(Cl)cc1	10	23	-1	58*	3
CCOc1ccc(/C=C2\SC(=S)N(NS(=O)(=O)c3ccccc3)C2=O)cc1OC	-4	-1	25	-12	0
CC1CCN(C(=O)CCCOc2cc(=O)n(C)c3ccccc23)CC1	9	37	8	75*	0
Cc1ccccc1CNC(=O)c1ccccc1	-8	.	-1	.	0
Cc1cc(NC(=O)C(C)Oc2ccc(C(C)(C)C)cc2)no1 (stereo not drawn)	7	1	-4	6	-1
O=C1CN(C(=O)c2ccc(F)cc2)c2ccccc2N1	-11	-1	6	-9	-1
Nn1c(SCC(=O)Nc2ccc(OC(F)F)cc2)nnc1-c1ccco1	11	14	7	28	-29
CCCCNC(=S)NNC(=O)c1csc2ccccc12	-22	65	0	131*	2
COc1ccc(-c2cc(C(F)(F)F)nc(NCc3cccs3)n2)cc1	55*	-6	-2	-9	0
COc1ccc(S(=O)(=O)NCC2CCCN(C(=O)C3CCCC3)C2)cc1 (stereo not drawn)	-10	-62*	7	-70	1
O=C(CC(c1ccccc1)c1ccco1)Nc1nccs1 (stereo not drawn)	9	-3	-7	-3	2
O=C(COc1cccc2ccccc12)N/N=C/c1ccncc1	3	-4	-8	4	0
